What was measured:
[1] = system: Camelpox virus; experiment: Antiviral activity against Camelpox virus CML14 infected in human PHK assessed as inhibition of virus-induced cytopathic effect after 6 days by Giemsa staining; type: functional, organism-based; details: CML14, 144 h
[2] = Selectivity index, ratio of CC50 for human PHK to EC50 for Camelpox virus CML1 infected in human PHK
[3] = Selectivity index, ratio of CC50 for HEL299 cells to EC50 for Camelpox virus CML1 infected in HEL299 cells; type: toxicity, cell-based, HEL 299; details: human, HEL299 cells; read-out: Ratio CC50/IC50
[4] = system: Camelpox virus; experiment: Antiviral activity against Camelpox virus CML1 infected in HEL299 cells assessed as inhibition of virus-induced cytopathic effect after 6 days by Giemsa staining; type: functional, organism-based; details: CML1, HEL 299, 144 h
[5] = Cytotoxicity against human PHK after 4 days by Z1 Coulter counting analysis; details: PHK cells
Summary of the method: (§1)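 Cell growth inhibition: HEL cells were seeded at 3.5 × 10³ per well and PHKs at 5 × 10³ per well. Serial dilutions were added in duplicate after 1 day (HEL) or 3 days (PHK). After 4 days with compound, cells were trypsinized and counted with a Coulter counter (8 μm lower limit). CC50 is the concentration reducing growth by 50%, mean ± SD of at least two experiments.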

[6] = system: Camelpox virus; experiment: Antiviral activity against Camelpox virus CML1 infected in human PHK assessed as inhibition of virus-induced cytopathic effect after 6 days by Giemsa staining; type: functional, organism-based; details: CML1, 144 h
[7] = Cytotoxicity against HEL299 cells after 4 days by Z1 Coulter counting analysis; type: cell-based, HEL 299; details: human, HEL299 cells; summary of the method: as §1
[8] = Selectivity index, ratio of CC50 for human PHK to EC50 for Camelpox virus CML14 infected in human PHK
[9] = system: Camelpox virus; experiment: Antiviral activity against Camelpox virus CML14 infected in HEL299 cells assessed as inhibition of virus-induced cytopathic effect after 6 days by Giemsa staining; type: functional, organism-based; details: CML14, HEL 299, 144 h
[10] = Selectivity index, ratio of CC50 for HEL299 cells to EC50 for Camelpox virus CML14 infected in HEL299 cells; type: toxicity, cell-based, HEL 299; details: human, HEL299 cells; read-out: Ratio CC50/IC50

Nc1nc(N(CC(=O)O)CC(=O)O)c2ncn(CCOCP(=O)(O)O)c2n1
EC50 [1]: > 124 µM
Ratio CC50/IC50 [2]: 1
selectivity ratio [3]: 1
EC50 [4]: > 124 µM
CC50 at 96 h [5]: > 124 µM
EC50 [6]: > 124 µM
CC50 at 96 h [7]: > 124 µM
Ratio CC50/IC50 [8]: 1
EC50 [9]: > 124 µM

Nc1nc(NCCP(=O)(O)O)c2ncn(CCOCP(=O)(O)O)c2n1
EC50 [1]: > 127 µM
Ratio CC50/IC50 [2]: <0.5
selectivity ratio [3]: < 0.3
EC50 [4]: > 127 µM
CC50 at 96 h [5]: 59 µM
selectivity ratio [10]: < 0.3
EC50 [6]: > 127 µM
CC50 at 96 h [7]: 43 µM
Ratio CC50/IC50 [8]: <0.5
EC50 [9]: > 127 µM

Nc1nc(NC(CO)C(=O)O)c2ncn(CCOCP(=O)(O)O)c2n1 (racemic)
EC50 [1]: 93.4 µM
Ratio CC50/IC50 [2]: 0.03
selectivity ratio [3]: 0.1
EC50 [4]: 54.5 µM
CC50 at 96 h [5]: 2 µM
selectivity ratio [10]: 0.1
EC50 [6]: 81.8 µM
CC50 at 96 h [7]: 3 µM
Ratio CC50/IC50 [8]: 0.03
EC50 [9]: 55.7 µM

C[C@@H](Cn1cnc2c(N)ncnc21)OCP(=O)(O)O
EC50 [1]: > 176 µM
Ratio CC50/IC50 [2]: 1
selectivity ratio [3]: 1
EC50 [4]: > 176 µM
CC50 at 96 h [5]: > 176 µM
EC50 [6]: > 176 µM
CC50 at 96 h [7]: > 176 µM
Ratio CC50/IC50 [8]: 1
EC50 [9]: > 176 µM

CN(C)c1ncnc2c1ncn2CCOCP(=O)(O)O
EC50 [1]: 10.9 µM
Ratio CC50/IC50 [2]: 0.1
selectivity ratio [3]: 1
EC50 [4]: 29.4 µM
CC50 at 96 h [5]: 1 µM
selectivity ratio [10]: 1
EC50 [6]: 8.5 µM
CC50 at 96 h [7]: 22 µM
Ratio CC50/IC50 [8]: 0.1
EC50 [9]: 24.6 µM

Nc1nc(N)c2ncn(CCOCP(=O)(O)O)c2n1 [PMEDAP]
EC50 [1]: 63.7 µM
Ratio CC50/IC50 [2]: 0.1
selectivity ratio [3]: < 1
EC50 [4]: > 173 µM
CC50 at 96 h [5]: 8 µM
selectivity ratio [10]: < 1
EC50 [6]: 93 µM
CC50 at 96 h [7]: 100 µM
Ratio CC50/IC50 [8]: 0.1
EC50 [9]: > 173 µM

Nc1nc(NCCOCP(=O)(O)O)c2ncn(CCOCP(=O)(O)O)c2n1
EC50 [1]: > 118 µM
EC50 [4]: > 118 µM
EC50 [6]: > 118 µM
EC50 [9]: > 118 µM

CC(O)C(Nc1nc(N)nc2c1ncn2CCOCP(=O)(O)O)C(=O)O (racemic)
EC50 [1]: 71.5 µM
Ratio CC50/IC50 [2]: 0.04
selectivity ratio [3]: 0.2
EC50 [4]: 44.1 µM
CC50 at 96 h [5]: 2 µM
selectivity ratio [10]: 0.3
EC50 [6]: 47.7 µM
CC50 at 96 h [7]: 9 µM
Ratio CC50/IC50 [8]: 0.03
EC50 [9]: 29 µM

Nc1ncnc2c1ncn2CCOCP(=O)(O)O [ADEFOVIR]
EC50 [1]: > 183 µM
Ratio CC50/IC50 [2]: 0.5
selectivity ratio [3]: < 1
EC50 [4]: > 183 µM
CC50 at 96 h [5]: 76 µM
selectivity ratio [10]: < 1
EC50 [6]: 162 µM
CC50 at 96 h [7]: 211 µM
Ratio CC50/IC50 [8]: <0.4
EC50 [9]: > 183 µM

Nc1nc(NCS(=O)(=O)O)c2ncn(CCOCP(=O)(O)O)c2n1
EC50 [1]: 4.9 µM
Ratio CC50/IC50 [2]: 0.03
selectivity ratio [3]: 1
EC50 [4]: 1.9 µM
CC50 at 96 h [5]: 0.1 µM
selectivity ratio [10]: 1
EC50 [6]: 3.7 µM
CC50 at 96 h [7]: 2 µM
Ratio CC50/IC50 [8]: 0.03
EC50 [9]: 1.9 µM

C[C@@H](O)[C@H](Nc1nc(N)nc2c1ncn2CCOCP(=O)(O)O)C(=O)O
EC50 [1]: > 128 µM
Ratio CC50/IC50 [2]: <0.2
selectivity ratio [3]: 0.3
EC50 [4]: 112 µM
CC50 at 96 h [5]: 19 µM
selectivity ratio [10]: 0.3
EC50 [6]: > 128 µM
CC50 at 96 h [7]: 39 µM
Ratio CC50/IC50 [8]: <0.2
EC50 [9]: 112 µM

Cc1nc(N)nc2c1ncn2CCOCP(=O)(O)O
EC50 [1]: > 174 µM
Ratio CC50/IC50 [2]: 0.4
selectivity ratio [3]: 1
EC50 [4]: > 174 µM
CC50 at 96 h [5]: > 70 µM
EC50 [6]: > 174 µM
CC50 at 96 h [7]: > 174 µM
Ratio CC50/IC50 [8]: 0.4
EC50 [9]: > 174 µM

Nc1nc(N)c(Br)c(OCCOCP(=O)(O)O)n1
EC50 [1]: > 156 µM
selectivity ratio [3]: < 0.3
EC50 [4]: > 156 µM
selectivity ratio [10]: < 0.3
EC50 [6]: > 156 µM
CC50 at 96 h [7]: 52 µM
EC50 [9]: > 156 µM

From ChEMBL document CHEMBL1137668, “Activities of several classes of acyclic nucleoside phosphonates against camelpox virus replication in different cell culture models” (Antimicrob Agents Chemother, 2007)
